RAM network inh = blocks the yeast RAM network. S. cerevisiae dse1pr::URA3 reporter, 5-FOA growth OD615, 2 d; analog-sensitive cbk1-as2 kinase mutant strain. inhibition, % at 50 µM. actives 1.8% (n = 190,000). AID 868;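 active = inhibition above a set limit, 3 SD over mean compound inhibition, cut at about 8.4% in these data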;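 also: 0% = DMSO-only wells with no growth and 100% = 10 µM 1-NA-PP1 full growth; inhibition rescues growth on 5-FOA so higher OD means more RAM inhibition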
Insulin prom inh = TRM-6 insulin promoter activity inhibition. TRM-6 cells, insulin promoter-eGFP reporter, imaging; reporter expression induced with tamoxifen. actives 0.9% (n = 130,000). inhibition, % at 2 µM. AID 1273;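 active = inhibition above the mean plus 3 SD, with well images judged a real hit on visual review, cut at about 60% in these data, passing the limit was not always enough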
Ins promoter up = MIN6 insulin promoter up-regulation; MIN6 insulin promoter-GFP reporter, high-content imaging; stronger effect = higher value; z-score at 5 µM; actives 0.3% (n = 190,000); AID 1625;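 active = z-score above 3 at 5 µM with at least 500 cells counted in the well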
BB579 growth dn = yeast BB579 growth reduction in restrictive medium | actives 0.51% (n = 140,000) | inhibition, % at 10 µM | S. cerevisiae BB579 growth, OD615, 48 h;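 active = inhibition above a set limit, 3 SD over the mean compound inhibition, cut at about 44% in these data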
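Assay system: S. cerevisiae DeaD strain BB579 yeast. Medium: CSMM-D restrictive synthetic medium containing dextrose (glucose). Times: 4 h cell preincubation, 48 h compound exposure, 30 °C humidified. Signal: OD615 turbidity measurement. Benchmarks: positive control amphotericin B 10 µg/mL.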
Yeast lifespan up = extends the lifespan of yeast; S. cerevisiae growth with nicotinamide, OD615; deaD strain in restrictive glucose medium; actives 0.68% (n = 130,000); inhibition of the nicotinamide effect, % at 10 µM; AID 775;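 active = inhibition above a set limit, placed 3 SD over the median of all compounds, cut at about 26% in these data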;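 also: 0% = nicotinamide-treated wells and 100% = cells grown without nicotinamide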
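Assay system: engineered S. cerevisiae DeaD replicative-lifespan strain, galactose-grown log-phase cells; Buffer or medium: CSMM-D glucose medium, restrictive; Probe or stimulus: nicotinamide 1.5 mM; Compound: single dose 10 µM compound, 0.25% DMSO; Schedule: 4 h preincubation then 48 h treatment at 30 °C; Technique: OD615 measurement.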
RAM 5-FOA = restores 5-FOA growth of efflux-deficient yeast; shares compounds with RAM network inh; max inhibition, %; S. cerevisiae efflux-deficient reporter strain, 5-FOA growth OD615, 2 days; 1,200 tested, under 10 active; call rule not given here;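 also: plate controls were vehicle for no effect and reference inhibitor for full effect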
Numbers without * were called inactive. Compounds with a hit are over-represented: about 3.1% of the library has one in this group of screens.

For Cc1ccc(C(=O)O/N=C\c2ccc(N3CCCCC3)c([N+](=O)[O-])c2)cc1 the results were RAM network inh 16*, Insulin prom inh 24, BB579 growth dn -15, Yeast lifespan up -3 and RAM 5-FOA 3.
`COc1ccc(S(=O)(=O)N2CCC(C(=O)NCCc3ccccc3)CC2)cc1OC` gave RAM network inh 2, Insulin prom inh 21, Ins promoter up -1.1, BB579 growth dn -9 and Yeast lifespan up -2.
Screening [2H]c1c([2H])c([2H])c(-c2nc(N3CCCCCC3)sc2C(=O)c2ccccc2)c([2H])c1[2H] returned RAM network inh 13*, Ins promoter up -1.8, BB579 growth dn -22, Yeast lifespan up 3 and RAM 5-FOA 3.
For COC(=O)c1c(-c2ccccc2Cl)noc1-c1cnc(N)nc1C(F)(F)F the results were Ins promoter up -0.07.
CCN1C(=O)/C(=C/c2ccc(OC)c(OC)c2)N=C1SCC(=O)NCc1ccco1 was read as RAM network inh 2, Insulin prom inh 27, Ins promoter up 1.1, BB579 growth dn -35 and Yeast lifespan up -3.
For COc1ccc(CC(=O)n2nc(-c3ccc(Cl)cc3)nc2NCc2ccco2)cc1 the results were RAM network inh 14*, Insulin prom inh -38, Ins promoter up 0.04, BB579 growth dn -1, Yeast lifespan up -6 and RAM 5-FOA 4.
Screening N#Cc1nc(Cc2cccc3ccccc23)oc1NCc1ccc(F)cc1 returned RAM network inh 15*, Ins promoter up -0.38, BB579 growth dn -23, Yeast lifespan up -19 and RAM 5-FOA 3.
`CCOC(=O)c1c(C)[nH]c(N=Nc2ccccc2C)c1C` gave RAM network inh 20*, Insulin prom inh 29, Ins promoter up -0.6, BB579 growth dn -7, Yeast lifespan up -11 and RAM 5-FOA 5.
`CC(=O)Nc1ccc(C(=O)OCC(=O)c2ccc(C)c([N+](=O)[O-])c2)cc1` gave RAM network inh 1, Ins promoter up 0.18, BB579 growth dn -32 and Yeast lifespan up -11.
Screening Cc1c(C(=O)O)sc2nc(C)n(C)c(=O)c12 returned RAM network inh -1, BB579 growth dn -68 and Yeast lifespan up 0.
CCN(CC)CCNC(=O)c1c(O)c2cccc3c2n(c1=O)CCC3 was read as RAM network inh 0, Insulin prom inh 3, Ins promoter up -0.45, BB579 growth dn -34 and Yeast lifespan up 26.
Brc1ccc(-c2csc(N3CCc4ccccc4C3)n2)cc1 was read as RAM network inh 15*, Insulin prom inh -16, Ins promoter up -0.93, BB579 growth dn -46, Yeast lifespan up -6 and RAM 5-FOA 5.
For CCn1c(=NC(=O)c2cccc(N3C(=O)CCC3=O)c2)sc2c(OC)ccc(OC)c21 the results were RAM network inh 11*, Ins promoter up -0.47 and RAM 5-FOA 3.
Screening CCOC(=O)C1=C(Cc2ccc(F)cc2)C(=O)c2ccccc2C1=O returned RAM network inh 6, Insulin prom inh -22, Ins promoter up 1.6, BB579 growth dn -10 and Yeast lifespan up 7.
`COc1ccc(S(=O)(=O)Nc2cccc(S(=O)(=O)N3CCCCCC3)c2)cc1` gave RAM network inh 14*, Ins promoter up -0.43, BB579 growth dn -29, Yeast lifespan up 6 and RAM 5-FOA 5.
`CCCN(CC1CC1)C(=O)CSc1ncnc2sc(C)c(C)c12` gave RAM network inh 14*, Insulin prom inh 15, Ins promoter up 0.23, BB579 growth dn -26, Yeast lifespan up -4 and RAM 5-FOA 2.
`CN1CCN(NC(=O)c2cccs2)CC1` gave RAM network inh 1 and Ins promoter up 0.22.
`O=C(Nc1ccccc1C(=O)NCc1ccccc1)c1ccccc1Br` gave RAM network inh 1, Insulin prom inh 0, Ins promoter up -0.73, BB579 growth dn -17 and Yeast lifespan up -11.
`C=CCN1C(=O)/C(=C\c2cc(Br)c(OCc3ccccn3)c(OC)c2)SC1=S` gave RAM network inh 19*, Ins promoter up -0.16 and RAM 5-FOA 2.
For C=CCN1C(=O)C(Cc2cccc(C)c2)SC1=Nc1ccc(C(=O)O)cc1 (configuration not stated) the results were RAM network inh 15*, Insulin prom inh 27, Ins promoter up -0.23, BB579 growth dn -54, Yeast lifespan up -1 and RAM 5-FOA 1.
For NNC(=O)c1cccc(COc2ccccc2Br)c1 the results were RAM network inh 1, Insulin prom inh -20, Ins promoter up -0.03, BB579 growth dn -29 and Yeast lifespan up -17.
Screening O=C(O)CSc1nc(-c2ccc(Cl)cc2)nc2c1oc1ccccc12 returned RAM network inh 15*, Insulin prom inh -29, Ins promoter up 0.01, BB579 growth dn 71*, Yeast lifespan up -7 and RAM 5-FOA 3.
`Nc1ccccc1Nc1cc(-c2ccccc2)[nH]n1` gave RAM network inh 1 and Ins promoter up -1.5.
S=c1[nH]ncn2c1cc1oc3ccccc3c12 was read as RAM network inh 1 and Ins promoter up 0.13.
Screening COC(=O)c1ccc(/C=N/OCC(=O)NCc2ccc(F)cc2)cc1 returned RAM network inh 3 and Ins promoter up -0.78.
`Cc1ccc(O)c(C(=O)/C=C/c2ccc3c(c2)OCCCO3)c1` gave RAM network inh 12*, Insulin prom inh 21, Ins promoter up 1.7, BB579 growth dn -26, Yeast lifespan up -1 and RAM 5-FOA 4.
`CCOC(=O)CC(=O)CSc1nc2ccc(OC)cc2cc1C` gave RAM network inh 5 and Ins promoter up 0.02.
COc1ccc(Nc2nc3c(C)cccc3cc2C#N)c(OC)c1 was read as RAM network inh 12*, Insulin prom inh 8, Ins promoter up 0.33, BB579 growth dn -36, Yeast lifespan up 7 and RAM 5-FOA 5.
O=C(c1ccccc1)C1C(c2ccccc2)C1[N+](=O)[O-] (configuration not stated) was read as Ins promoter up -0.45.
COc1cccc(-c2csc3nnc(SCC(=O)NCc4cccs4)n23)c1 was read as RAM network inh 17*, Ins promoter up 0.94, BB579 growth dn -24, Yeast lifespan up 6 and RAM 5-FOA 2.
For Cc1ccc2[nH]c(=O)cc(C(=O)OCC(=O)c3ccccc3)c2c1 the results were RAM network inh 15*, Insulin prom inh 50, Ins promoter up -0.53, BB579 growth dn -22, Yeast lifespan up -3 and RAM 5-FOA 1.
`CSc1ccc(/C=C/C(=O)c2ccc(NC(=O)Cc3ccccc3)cc2)cc1` gave RAM network inh 14*, Insulin prom inh -3, Ins promoter up -0.19, BB579 growth dn -70, Yeast lifespan up -20 and RAM 5-FOA 6.

Screening data deposited in PubChem BioAssay by several laboratories.
